Measured values taken from ChEMBL document CHEMBL4513216, “Probing the Open Global Health Chemical Diversity Library for Multistage-Active Starting Points for Next-Generation Antimalarials” (ACS Infect Dis, 2020).

Test: Toxicity liver stage against HepG2, at 10uM
Format: cell-based
Parameters: test concentration 10 uM, cell line HepG2-A16-CD81EGFP
Conditions: human, HepG2-A16-CD81EGFP cells; read-out: INHIBITION
How it was run: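 Uninfected HepG2-A16-CD81EGFP cells, 3 × 10^3 per well, 1536-well, plated on prespotted compound at 10 μM final, parasite-free screening media added to match infected plates; puromycin 10 μM positive, DMSO 0.5% negative; run in parallel with 48 h PbLuc assay at 37 °C, 5% CO2; viability by CellTiter-Glo luminescence, normalized to controls.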

SMILES | cytotoxicity at 10 µM
O=C(NCC1CC1)C1CCC2(CCN(C(=O)c3cccnc3)CC2)O1 (stereo unspecified) | 3.59%
Cc1cnc2c(S(=O)(=O)NC(=O)C(C)OCC3CC3)cccc2c1 (stereo unspecified) | -1%
c1cncc(OC[C@@H]2CC[C@H]3[C@H](CCN3Cc3cccs3)O2)c1 | 6.23%
CC(C)Cc1cc(NC(=O)c2ccc(=O)[nH]n2)n(C)n1 | -10.1%
Cc1ccc(N2CC[C@H]3O[C@@H](C(=O)N4CCCCO4)CC[C@H]32)nn1 | 5.37%
CCN1CCC(NC(=O)CN2CCCC2Cn2cncn2)CC1 (stereo unspecified) | 6.54%
COc1ccccc1OCCCc1cc(C)nc(N)n1 | 0.915%
COCCn1cnnc1CCNc1cc(C)nc2ccnn12 | -1.42%
CNC(=O)C1CN(c2ccc(F)cc2)CCN1 (stereo unspecified) | 7.9%
COC(=O)c1ccc(N(C(=O)c2ccncc2)C(C)C)c(C)c1 | 0.503%
Cc1nc(CN(C)Cc2nc(-c3sccc3C)oc2C)no1 | -0.205%
CCn1c(CC2CCN(S(=O)(=O)c3cccs3)CC2)nn(C)c1=O | 3.63%
CC(C)N1CCC2(CCCN(C(=O)c3cncn3C)C2)CC1 | -0.0499%
CN1CCCCC12CCN(c1nncs1)CC2 | 6.89%
Cn1cc(CN2C[C@@H](N3CCCC3=O)[C@H]3OCCC[C@H]32)cn1 | 8.92%
COc1ccc(NC(=O)Cn2nc(C)ccc2=O)cc1OC | 1.57%
NCc1ccc(Oc2cccc(Cl)c2Cl)nc1 | 4.75%
COc1cccc(CN2CCCC(c3nn(C)c4nccnc34)C2)c1 (stereo unspecified) | -11.2%
Clc1cccc(C2CCN(c3ncnc4c3CCNC4)C2)c1 (stereo unspecified) | 50%
CCN(CC)C(=O)CN1CCCC(c2nc(C)c3c(n2)N(C)CCC3)C1 (stereo unspecified) | 10.2%
COc1c(F)cc(NCC(=O)NC(C)(C#N)C2CC2)cc1F (stereo unspecified) | -3.82%

SMILES | cytotoxicity at 10 µM
Cc1nnc(N2CC[C@H]3C[C@@H](C(=O)NC4CCCC4)O[C@H]3C2)s1 | 6.69%
CCO[C@H]1C[C@@H](O)C12CCN(C(=O)CN1CCCCCC1=O)CC2 | 2.71%
COC1(CNC(=O)NCc2ccccc2)CCSC1 (stereo unspecified) | -2.42%
CC(=O)NC(C)C1=CCCN(Cc2ccc(C(=O)O)cc2)C1 (stereo unspecified) | -12.1%
Fc1ccc2c(c1)CCC2NCc1ccc(N2CCOCC2)cc1 (stereo unspecified) | -1.54%
O=C(Nc1cnn(CCN2CCOCC2)c1)c1ccccc1O | -3.38%
Cc1cc(F)ccc1N1CCCC(NC2CCSCC2)C1=O (stereo unspecified) | 1.07%
CN(C)C(=O)CN1CCC2(CCCN(Cc3ccoc3)C2)C1=O (stereo unspecified) | -103%
O=C([C@@H]1CC[C@@H]2[C@@H](CCN2Cc2cccc(F)c2)O1)N1CCCCO1 | -6.71%
Cc1cccn2cc(CNS(=O)(=O)N3CCOCC3)nc12 | -6.6%
Cc1nc2c(c(C)c1CC(=O)NCc1cccc(C#N)c1)c(=O)[nH]n2C | -0.722%
O=C(C1CCC1)N1CCC(C(=O)N2CCC(c3ccc(F)cc3)C2)CC1 (stereo unspecified) | -39.8%
Cc1ccc(C)c(C(NC(=O)C2CC2)c2cccnc2)c1 (stereo unspecified) | -3.5%
O=C([C@H]1CCS(=O)(=O)[C@@H]2CN(CCc3ccccc3)C[C@H]12)N1CCCC1 | 0.688%
CC(=O)N1[C@H](Cn2cncn2)C[C@@H]2CN(c3ncccn3)CC[C@@H]21 | -2.96%
CCN(CCO)C[C@@H]1CN(c2nc(C)cc(C)n2)C[C@@H]1CO | -5.34%
Cc1ccc(NC2CCN(C(=O)c3cccc4cccnc34)CC2)nn1 | -8.31%
CC1CN(C(=O)c2ccn(C)c(=O)c2)c2ccccc2NC1=O (stereo unspecified) | 2.94%
CCCc1noc(CCC(=O)N2CCCC2c2cccs2)n1 (stereo unspecified) | -14.4%
O=C(c1ccccc1-c1nc[nH]n1)N1CCOC(C(F)(F)F)C1 (stereo unspecified) | -0.359%
O=C(c1ccnnc1)N1C[C@@H]2CN(c3ncccn3)C[C@@H]2C1 | 7.19%

SMILES | cytotoxicity at 10 µM
CCN(C(=O)CN(C)C(c1cccc(F)c1)c1ccccn1)C1CC1 (stereo unspecified) | -8.65%
COc1ccc(C(=O)N2CC(c3ccncc3)C2)c(OC)c1OC | -1.86%
CCc1cnc(CN(C)C2CCN(CCc3cccs3)C2)o1 (stereo unspecified) | -16.8%
CCc1csc(C2CCCN(C(=O)c3cc(C4CC4)[nH]n3)C2)n1 (stereo unspecified) | -1.22%
O=C(c1cc2c(s1)CCCC2)N1CCCC1Cn1cccn1 (stereo unspecified) | -11.9%
CC(C)Nc1ncnc2c1CCN(C(=O)c1ccncc1F)CC2 | 4.76%
CNC(=O)CN1CCC(NC(=O)Cc2ccc3c(c2)OCCO3)CC1 | -18.3%
Cc1cc(=O)n(C)cc1NC(=O)CC1CCC1 | -9.64%
Cc1nn(C)cc1-c1ccnc(N2CCN(c3cnccn3)CC2)n1 | 7.26%
CCn1nc(C)c(CNC(=O)c2nnc3ccc(OC)cc3n2)c1C | 6.58%
c1ccc(-c2noc(CN3CCCC(Cn4cncn4)C3)n2)nc1 (stereo unspecified) | 3.12%
COc1ccc2nc(CNC(=O)c3cc(C(C)C)no3)[nH]c2c1 | -0.527%
NC(=O)CCCNC(=O)c1cc(Br)c2c(c1)OCCO2 | 9.31%
O=C1CC(c2ccc(Cl)c(Cl)c2)c2c(n3ccsc3nc2=O)N1 (stereo unspecified) | -0.839%
CCS(=O)(=O)N1CCc2c(cccc2NC(=O)NCCOC)C1 | 2.17%
CC(=O)N[C@@H]1CN(Cc2nccn2C)C[C@H]1c1ccc(C)cc1 | 14.1%
CC(C)OCc1ncn2c1CN(Cc1cnn(C)c1)CCC2 | 6.13%
Cc1cc(C)n2c(CCCNS(=O)(=O)c3ccccc3)nnc2n1 | 1.18%
CSc1ccc(-n2nnc(C(=O)O)c2-c2ccccn2)cc1 | -3.01%
COc1ccc(S(=O)(=O)NCCCc2ccc(N(C)C)cc2)cc1F | -2.59%
CCc1nccn1C1CCCN(C(=O)c2ccc3c(c2)nnn3C)C1 (stereo unspecified) | -10.6%

SMILES | cytotoxicity at 10 µM
CC(=O)NC1CCCN(Cc2csc(-c3ncccn3)n2)C1 (stereo unspecified) | -13.1%
Cn1cc(CN2CCOC(c3cccc(-c4cccc(F)c4)n3)C2)cn1 (stereo unspecified) | -11.1%
Cn1ccnc1CN(CCO)C(=O)C1CCN(C(=O)C2CC2)CC1 | 2.55%
COc1ccc(CN2C[C@@H]3CN(CCO)C[C@@H]3C2=O)cc1 | 9.27%
CN(C)C(=O)COCc1cncc2c1CCN(Cc1ccccn1)C2 | -2.51%
OC(CNc1ccncn1)CN1CCCCCC1 (stereo unspecified) | -0.271%
C=C(C)COc1cccc(CN(CC)Cc2noc(C)n2)c1 | -12%
O=C(Nc1cccnc1)N(Cc1ccccc1)C1CC1 | 7.78%
Cc1cccc(C(=O)N2CCN(CCC(C)C)CC2)n1 | -3.53%
CN1CC(c2ccccc2)CC12CCN(C(=O)c1ccc(Cl)cc1)CC2 (stereo unspecified) | -2.72%
Cc1ccc(NC(=O)C2=CN=S=N2)cc1 | 3.51%
Cc1cccc(N(CC(=O)N2CCCCC2)Cc2nc(=O)[nH][nH]2)c1 | -2.85%
CC(C)OC(=O)CCNC(=O)Nc1cccc2ncccc12 | 1.03%
CCS(=O)(=O)N1CCC2(CCC2NC(=O)c2ccn(C)c2)CC1 (stereo unspecified) | -2.11%
O=C1CC(N(C(=O)CCc2cc(F)ccc2F)C2CC2)C(=O)N1 (stereo unspecified) | 3.62%
C[C@@H]1CN(C2(C(=O)N(C)C)Cc3ccccc3C2)C[C@H](C)O1 | -5.19%
c1coc(CN2CCn3c(COCC4CC4)nnc3C2)c1 | 6.28%
CC(CNC(=O)Nc1cn[nH]c1)N1CCOCC1 (stereo unspecified) | 1.92%
